Measurements: ChEMBL document CHEMBL1137180, “Synthesis and structure-activity relationship of a novel sulfone series of TNF-alpha converting enzyme inhibitors” (Bioorg Med Chem Lett, 2004)

Tests used:
Collagenase 3 = Collagenase 3 (Homo sapiens, UniProt P45452); experiment: Inhibition of Matrix metalloprotease-13 (MMP-13)
Procedure, shortened: (§1)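 Inhibition is reported as Ki (nM) against each isolated MMP. Each value comes from a single determination, with no replicates.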

[1] = target: Disintegrin and metalloproteinase domain-containing protein 17 (Homo sapiens, UniProt P78536); experiment: Effect on TNF-Alpha release in LPS-stimulated human whole blood assay; assay type: functional, tissue-based
Interstitial collagenase = target: T1, Interstitial collagenase (Homo sapiens, UniProt P03956); experiment: Inhibition of Matrix metalloprotease-1 (MMP-1); procedure, shortened: as §1
T1 sequence (P03956 whole entry): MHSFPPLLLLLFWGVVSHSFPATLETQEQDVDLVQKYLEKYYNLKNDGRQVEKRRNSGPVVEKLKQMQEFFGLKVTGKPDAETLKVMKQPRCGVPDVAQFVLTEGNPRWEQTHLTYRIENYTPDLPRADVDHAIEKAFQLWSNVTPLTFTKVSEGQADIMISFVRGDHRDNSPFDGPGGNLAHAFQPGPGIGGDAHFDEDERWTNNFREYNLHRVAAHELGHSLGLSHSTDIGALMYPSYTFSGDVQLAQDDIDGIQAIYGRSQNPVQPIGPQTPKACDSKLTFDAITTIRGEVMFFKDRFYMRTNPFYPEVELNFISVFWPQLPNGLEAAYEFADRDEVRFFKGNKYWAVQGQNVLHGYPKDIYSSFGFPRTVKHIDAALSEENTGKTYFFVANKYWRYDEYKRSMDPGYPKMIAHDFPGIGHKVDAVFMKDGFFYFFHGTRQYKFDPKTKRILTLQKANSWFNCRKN

[2] = target: Matrix metalloproteinase-9 (Homo sapiens, UniProt P14780); experiment: Inhibition of Matrix metalloprotease-9 (MMP-9); procedure, shortened: as §1
[3] = target: Disintegrin and metalloproteinase domain-containing protein 17 (Sus scrofa, UniProt O77636); experiment: Inhibition of porcine Tumor necrosis factor- alpha converting enzyme (TACE, ADAM17)
Caco-2 [4] = experiment: Permeability action in Caco-2 cell; assay type: functional, Homo sapiens
[5] = target: 72 kDa type IV collagenase (Homo sapiens, UniProt P08253); experiment: inhibition of Matrix metalloprotease-2 (MMP-2); procedure, shortened: as §1
Mus musculus = experiment: Compound was tested for anti TNF-alpha activity using LPS mouse model at 10 mg/kg p.o.; assay type: functional; details: route oral
Caco-2 [6] = experiment: Permeability action in Caco-2 cells; assay type: functional, Homo sapiens

Disintegrin and metalloproteinase domain-containing protein 17 (Sus scrofa, UniProt O77636), sequence (O77636 whole entry, the tested form may be a part): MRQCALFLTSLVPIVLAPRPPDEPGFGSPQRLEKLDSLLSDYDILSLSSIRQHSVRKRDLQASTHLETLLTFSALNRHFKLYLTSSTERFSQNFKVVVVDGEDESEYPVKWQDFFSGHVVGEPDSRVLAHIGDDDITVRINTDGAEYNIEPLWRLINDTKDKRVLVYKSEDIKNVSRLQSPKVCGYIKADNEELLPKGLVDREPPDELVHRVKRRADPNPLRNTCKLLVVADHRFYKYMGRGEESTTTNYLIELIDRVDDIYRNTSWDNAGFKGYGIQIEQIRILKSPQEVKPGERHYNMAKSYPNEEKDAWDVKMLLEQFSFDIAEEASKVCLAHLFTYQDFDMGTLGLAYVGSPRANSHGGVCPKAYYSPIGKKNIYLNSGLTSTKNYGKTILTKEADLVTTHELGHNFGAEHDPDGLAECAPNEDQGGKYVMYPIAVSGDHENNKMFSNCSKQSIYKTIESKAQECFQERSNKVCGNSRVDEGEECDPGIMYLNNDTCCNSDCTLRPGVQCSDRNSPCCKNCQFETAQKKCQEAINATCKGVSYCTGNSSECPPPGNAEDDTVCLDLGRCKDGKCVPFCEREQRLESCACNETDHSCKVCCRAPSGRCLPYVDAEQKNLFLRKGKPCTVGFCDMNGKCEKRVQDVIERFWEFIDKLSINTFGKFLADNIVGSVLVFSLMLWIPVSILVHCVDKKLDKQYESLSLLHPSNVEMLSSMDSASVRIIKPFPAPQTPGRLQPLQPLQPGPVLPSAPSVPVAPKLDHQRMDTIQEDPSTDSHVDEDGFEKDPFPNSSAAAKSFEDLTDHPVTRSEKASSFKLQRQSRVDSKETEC
Disintegrin and metalloproteinase domain-containing protein 17 (Homo sapiens, UniProt P78536), sequence (P78536 whole entry, the tested form may be a part): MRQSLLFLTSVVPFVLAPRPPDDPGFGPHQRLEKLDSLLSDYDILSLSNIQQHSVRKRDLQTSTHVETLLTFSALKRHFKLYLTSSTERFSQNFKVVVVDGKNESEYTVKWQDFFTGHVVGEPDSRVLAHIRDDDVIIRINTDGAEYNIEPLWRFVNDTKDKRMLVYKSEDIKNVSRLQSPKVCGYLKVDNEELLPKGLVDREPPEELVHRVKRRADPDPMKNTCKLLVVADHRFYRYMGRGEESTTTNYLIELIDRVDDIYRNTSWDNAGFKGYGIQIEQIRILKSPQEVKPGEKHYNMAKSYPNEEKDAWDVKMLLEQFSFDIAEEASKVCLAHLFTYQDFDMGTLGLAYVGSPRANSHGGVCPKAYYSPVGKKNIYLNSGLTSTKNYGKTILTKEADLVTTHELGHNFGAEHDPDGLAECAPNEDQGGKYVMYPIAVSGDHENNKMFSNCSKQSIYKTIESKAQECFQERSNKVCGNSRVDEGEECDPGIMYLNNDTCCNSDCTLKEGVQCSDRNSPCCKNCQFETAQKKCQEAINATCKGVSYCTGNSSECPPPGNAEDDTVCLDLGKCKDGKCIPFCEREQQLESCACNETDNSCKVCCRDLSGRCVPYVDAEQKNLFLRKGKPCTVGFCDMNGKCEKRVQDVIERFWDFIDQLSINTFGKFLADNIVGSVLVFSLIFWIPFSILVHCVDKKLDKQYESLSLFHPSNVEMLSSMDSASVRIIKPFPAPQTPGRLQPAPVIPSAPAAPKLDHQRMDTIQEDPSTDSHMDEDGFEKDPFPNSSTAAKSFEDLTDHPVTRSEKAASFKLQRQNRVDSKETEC
72 kDa type IV collagenase, sequence (P08253 whole entry): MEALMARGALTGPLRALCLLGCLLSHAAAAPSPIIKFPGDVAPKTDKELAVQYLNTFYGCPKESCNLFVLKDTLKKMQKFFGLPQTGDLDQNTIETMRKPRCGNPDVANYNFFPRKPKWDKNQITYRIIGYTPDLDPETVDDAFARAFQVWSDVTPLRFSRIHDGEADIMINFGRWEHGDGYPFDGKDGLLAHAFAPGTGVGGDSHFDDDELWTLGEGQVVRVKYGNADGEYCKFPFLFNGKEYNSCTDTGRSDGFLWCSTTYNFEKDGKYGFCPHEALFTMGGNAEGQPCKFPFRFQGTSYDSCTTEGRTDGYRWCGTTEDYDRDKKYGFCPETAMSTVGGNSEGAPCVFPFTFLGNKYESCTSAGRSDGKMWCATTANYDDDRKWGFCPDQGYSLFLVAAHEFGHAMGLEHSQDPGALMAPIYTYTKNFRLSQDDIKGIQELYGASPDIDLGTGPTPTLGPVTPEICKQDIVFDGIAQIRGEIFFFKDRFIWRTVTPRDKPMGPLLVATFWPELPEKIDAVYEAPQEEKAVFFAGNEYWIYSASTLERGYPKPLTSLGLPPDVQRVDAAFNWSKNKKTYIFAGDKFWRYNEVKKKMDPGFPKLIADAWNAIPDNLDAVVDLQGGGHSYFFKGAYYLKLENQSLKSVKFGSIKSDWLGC
Matrix metalloproteinase-9, sequence (P14780 whole entry, the tested form may be a part): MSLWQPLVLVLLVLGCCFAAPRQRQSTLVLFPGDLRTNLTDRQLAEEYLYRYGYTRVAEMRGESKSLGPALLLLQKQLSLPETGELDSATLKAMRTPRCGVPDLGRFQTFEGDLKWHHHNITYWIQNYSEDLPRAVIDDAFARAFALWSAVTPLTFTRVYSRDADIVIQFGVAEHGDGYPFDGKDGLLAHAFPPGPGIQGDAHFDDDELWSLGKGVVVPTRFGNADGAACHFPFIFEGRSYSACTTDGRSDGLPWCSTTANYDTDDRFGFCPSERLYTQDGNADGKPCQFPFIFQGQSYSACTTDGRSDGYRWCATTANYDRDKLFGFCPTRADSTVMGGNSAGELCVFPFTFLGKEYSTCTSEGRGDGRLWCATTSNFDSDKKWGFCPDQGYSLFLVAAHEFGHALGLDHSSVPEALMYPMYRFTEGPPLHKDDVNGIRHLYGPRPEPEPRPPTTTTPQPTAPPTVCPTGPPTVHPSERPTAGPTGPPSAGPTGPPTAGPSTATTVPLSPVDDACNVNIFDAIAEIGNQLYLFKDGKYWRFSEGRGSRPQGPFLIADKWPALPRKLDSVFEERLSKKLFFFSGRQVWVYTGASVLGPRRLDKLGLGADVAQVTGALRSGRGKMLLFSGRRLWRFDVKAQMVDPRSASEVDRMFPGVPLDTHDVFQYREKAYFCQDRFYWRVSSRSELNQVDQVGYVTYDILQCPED

| Ki (Collagenase 3) [nM] | IC50 [1] [nM] | Ki (Interstitial collagenase) [nM] | Ki [2] [nM] | Ki [5] [nM] | Compound | IC50 [3] [nM] | Caco-2 Papp (Caco-2 [4]) [×10⁻⁶ cm/s] | inhibition in vivo at 10 mg/kg (Mus musculus) [%] | Caco-2 Papp (Caco-2 [6]) [×10⁻⁶ cm/s] | ED50 (Mus musculus) [mg/kg] |
| --- | --- | --- | --- | --- | --- | --- | --- | --- | --- | --- |
| > 5000 | 1070 | > 4900 | > 2100 | > 3300 | CCC(C)N1CCC(C(=O)NO)C(CS(=O)(=O)c2ccc(OCc3cc(C)nc4ccccc34)cc2)C1 (stereo unspecified) | < 1 | – | 33 | 1.8 | – |
| 1710 | 180 | > 4900 | > 2100 | > 3300 | Cc1cc(COc2ccc(S(=O)(=O)CC3C(C(=O)NO)CCN3C)cc2)c2ccccc2n1 (stereo unspecified) | < 1 | – | 50 | 1 | 2.5 |
| 377 | 180 | > 4900 | > 2100 | > 3300 | C#CN1CCC(C(=O)NO)C(CS(=O)(=O)c2ccc(OCc3cc(C)nc4ccccc34)cc2)C1 (stereo unspecified) | 1 | – | 24 | 1.3 | – |
| > 5000 | 230 | > 4900 | > 2100 | > 3300 | Cc1cc(COc2ccc(S(=O)(=O)CC3CN(C(C)C)CCC3C(=O)NO)cc2)c2ccccc2n1 (stereo unspecified) | 1.5 | – | 38 | 0.1 | – |

Continued, molecule first:

| Compound | Ki (Collagenase 3) [nM] | IC50 [1] [nM] | Ki (Interstitial collagenase) [nM] | Ki [2] [nM] | Ki [5] [nM] | IC50 [3] [nM] | Caco-2 Papp (Caco-2 [4]) [×10⁻⁶ cm/s] | inhibition in vivo at 10 mg/kg (Mus musculus) [%] | Caco-2 Papp (Caco-2 [6]) [×10⁻⁶ cm/s] | ED50 (Mus musculus) [mg/kg] |
| --- | --- | --- | --- | --- | --- | --- | --- | --- | --- | --- |
| Cc1cc(COc2ccc(S(=O)(=O)CC3CNCCC3C(=O)NO)cc2)c2ccccc2n1 (stereo unspecified) | > 5000 | 250 | > 4900 | > 2100 | > 3300 | 1 | 0.1 | – | – | – |
| Cc1cc(COc2ccc(S(=O)(=O)CC3NCCC3C(=O)NO)cc2)c2ccccc2n1 (stereo unspecified) | 955 | 83 | > 4900 | > 2100 | > 3300 | < 1 | – | 20 | 0.1 | – |
| C=CCN1CCC(C(=O)NO)C(CS(=O)(=O)c2ccc(OCc3cc(C)nc4ccccc34)cc2)C1 (stereo unspecified) | 503 | 160 | > 4900 | > 2100 | > 3300 | 1.8 | – | 25 | 0.97 | – |
